Counter-ions that a name gives are not always drawn.
Legend:
[1] = tested on: Plasmodium falciparum; assay: Antimalarial activity against chloroquine-sensitive Plasmodium falciparum 3D7 infected in human erythrocytes assessed as inhibition of [3H]hypoxanthine incorporation after 48 hrs by beta liquid scintillation counting method; type: functional, organism-based
In short: (§1)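 Hydrochloride salts, from DMSO/water stocks (final DMSO <0.05%), added in triplicate to parasites cultured in RPMI 1640 HEPES with L-glutamine, gentamicin, hypoxanthine and 10% pooled human plasma at 37 °C under 3–9% oxygen. Radiolabel was added, then 48 h incubation, freeze-thaw, filtermat harvest and scintillation counting. Uninfected and infected drug-free controls were included. IC50 came from nonlinear regression of log-dose–response curves, with at least 3 separate runs.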

[2] = tested on: Plasmodium falciparum; assay: Antimalarial activity against chloroquine-resistant Plasmodium falciparum W2mef infected in human erythrocytes assessed as inhibition of [3H]hypoxanthine incorporation after 48 hrs by beta liquid scintillation counting method; type: functional, organism-based; in short: as §1
[3] = tested on: NIH3T3; assay: Cytotoxicity against mouse 3T3 cells after 48 hrs by MTT assay; type: cell-based; conditions: NIH3T3, 48 h
In short: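 Cells seeded at 7500 per well on 1% gelatine-coated plates 24 h before testing (37 °C, 5% CO2, humidified). Test agents given as hydrochloride salts in DMSO/water stocks, diluted in RPMI, serially diluted, added in quadruplicate, with vehicle and drug-free controls. After 48 h, MTT (1 mg/mL in RPMI) for 60 min, DMSO solubilisation, absorbance 595 nm. At least three separate runs; IC50 by non-linear regression after DMSO correction.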

[4] = Selectivity index, ratio of IC50 for mouse 3T3 cells to IC50 for chloroquine-resistant Plasmodium falciparum W2mef; type: toxicity, cell-based, NIH3T3; conditions: read-out: Ratio IC50
In short: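 The ratio uses the W2mef antiplasmodial IC50 and the IC50 in 3T3 mouse embryonic fibroblasts. Cells were seeded 24 h earlier at 7500/well on 1% gelatine, 37 °C, 5% CO2. Serial dilutions were added in quadruplicate with a vehicle control for 48 h. MTT (1 mg/mL, 60 min, 37 °C) was solubilised in DMSO and read at 595 nm. IC50 came from nonlinear regression after DMSO correction, with at least 3 runs.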

[5] = tested on: Plasmodium falciparum; assay: Antimalarial activity against Plasmodium falciparum K1; type: functional, organism-based

Row | SMILES | IC50 [1] | IC50 [2] | IC50 [3] | selectivity ratio [4] | IC50 [5]
1 | Cc1cc2nc3c4ccccc4n(C)cc-3c2cc1Br | 62 nM | 131 nM | 2500 nM | 19 | 
2 | CCCCN(CCCC)CC(O)c1cc(Cl)cc2c1-c1ccc(Cl)cc1/C2=C/c1ccc(Cl)cc1 (centres undefined) [LUMEFANTRINE] |  | 56 nM |  |  | 
3 | Cc1ccc2c3cn(C)c4ccccc4c-3nc2c1 | 448 nM | 760 nM | 2070 nM | 2.7 | 
4 | Cn1c2c3cc(Br)ccc3nc-2cc2cc(Br)ccc21 |  |  |  |  | 49 nM
5 | Cn1cc2c3cc(Br)ccc3nc-2c2cc(Br)ccc21 | 127 nM | 112 nM | 2580 nM | 23 | 
6 | Cn1cc2c3cc(Br)ccc3nc-2c2ccccc21 | 85 nM | 184 nM | 1970 nM | 11 | 
7 | Cn1cc2c3ccccc3nc-2c2ccc(Cl)cc21 | 130 nM | 316 nM | 2260 nM | 7.3 | 
8 | Cn1cc2c3ccccc3nc-2c2ccccc21 [ISOCRYPTOLEPINE HYDROCHLORIDE] | 665 nM | 1180 nM | 2190 nM | 1.9 | 
9 | Cn1cc2c3cc(Br)ccc3nc-2c2ccc(Cl)cc21 | 50 nM | 100 nM | 2640 nM | 26 | 
10 | Cn1cc2c3cc(Br)ccc3nc-2c2cc(Cl)ccc21 | 57 nM | 85 nM | 9000 nM | 106 | 
11 | CCN(CC)CCCC(C)Nc1ccnc2cc(Cl)ccc12 (centres undefined) [CHLOROQUINE] |  |  | 72000 nM |  | 
12 | Cn1cc2c3cc(Cl)ccc3nc-2c2ccccc21 | 117 nM | 218 nM | 2100 nM | 9.6 | 

— ChEMBL document CHEMBL1926596, “Synthesis and antimalarial evaluation of novel isocryptolepine derivatives” (Bioorg Med Chem, 2011)
